Bioassay records: PubChem BioAssay, Sanford-Burnham Center for Chemical Genomics
bIAP act: intestinal alkaline phosphatase (bovine) activation; 0.17% of 200,000 active; purified bovine IAP, CDP-star luminescence, 30 min; stronger effect = higher value; fold of DMSO-control signal, blank-subtracted; AID 1016; activation factor at 20 µM;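 active = activation factor of 2 or more at 20 µM, a signal rise over negative controls twice the positive control's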
mIAP block: mouse IAP inhibition. 0.2% of 330,000 active. AID 2806. purified mouse IAP, CDP-Star luminescence, 30 min. inhibition, % at 10 µM;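 active = inhibition of at least 40% at 10 µM in the primary screen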
mIAP act: mouse IAP activation; muIAP, CDP-Star luminescence, 30 min; stronger effect = higher value; 1 = vehicle-only enzyme signal, 0 = enzyme-free wells; activation factor at 10 µM; 0.24% of 330,000 active; AID 2805;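 active = activation factor of at least 2 at 20 µM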
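Assay system: mouse IAP enzyme / Compound: DMSO-dissolved test compounds / Timing: 30 min, room temperature / Measured by: luminescence from enzymatic CDP-Star hydrolysis / Control set: DMSO-only wells, enzyme-free buffer wells as negative control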
hIAP act: human IAP activation | activation factor at 10 µM | P09923 | 0.16% of 330,000 active | purified human IAP, CDP-Star luminescence, 30 min; stronger effect = higher value; 1 = vehicle-only enzyme, 0 = enzyme-free background | AID 2524;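 active = activation factor of the enzyme at least 2-fold when tested at 20 µM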
Target sequence (P09923 whole entry, looked up): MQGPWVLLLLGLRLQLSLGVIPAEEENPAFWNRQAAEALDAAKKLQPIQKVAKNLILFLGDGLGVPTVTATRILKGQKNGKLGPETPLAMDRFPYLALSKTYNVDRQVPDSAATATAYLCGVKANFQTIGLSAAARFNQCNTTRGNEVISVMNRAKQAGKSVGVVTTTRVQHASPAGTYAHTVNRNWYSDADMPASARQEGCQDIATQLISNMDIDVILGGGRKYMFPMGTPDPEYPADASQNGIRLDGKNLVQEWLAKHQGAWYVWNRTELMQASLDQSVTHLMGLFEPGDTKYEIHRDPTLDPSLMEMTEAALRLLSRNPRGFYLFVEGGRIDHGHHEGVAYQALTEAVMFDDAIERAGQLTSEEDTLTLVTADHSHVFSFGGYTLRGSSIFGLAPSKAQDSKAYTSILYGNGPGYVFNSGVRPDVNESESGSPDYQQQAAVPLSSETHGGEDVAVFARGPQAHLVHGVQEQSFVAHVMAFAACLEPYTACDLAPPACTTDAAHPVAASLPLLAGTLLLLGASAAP
hIAP block: blocks human intestinal alkaline phosphatase | P09923 | purified IAP, CDP-Star luminescence, 30 min | inhibition, % at 10 µM | 0.12% of 330,000 active | AID 2544;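 active = inhibition reaching a set limit with compound at 10 µM in the primary screen, cut at about 35% in these data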
bIAP inh: intestinal alkaline phosphatase (bovine) inhibition; purified bovine IAP, CDP-star luminescence, 30 min; inhibition, % at 20 µM; 190,000 tested, under 10 active;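 active = over 50% inhibition of intestinal alkaline phosphatase at 20 µM in the single-dose screen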
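System: purified bovine intestinal alkaline phosphatase (IAP) enzyme; Input: IAP diluted 1/65,000,000 in the well; Measured by: CDP-star luminescence signal; Compound dosing: 20 µM single dose; Incubation: 30 min reaction at room temperature.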
hIAP act conf: human IAP activation confirmation. shares compounds with hIAP act. purified IAP, CDP-Star luminescence, 30 min; stronger effect = lower value. activation (%Activity, negative = activation), % at 8.3 µM. 10% of 880 active. AID 434926;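 active = at least twofold enzyme activation in any of six single-dose repeats, which the averaged readout prints as negative percent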
Hits are given with their value; . = inactive; / = no result given. Sampled rows, rich in hits. Any-hit rate of the full collection: about 0.77%.

SMILES | bIAP act | mIAP block | mIAP act | hIAP act | hIAP block | bIAP inh | others
Cc1ccc(NC(=O)CCCN2C(=O)/C(=C/C=C/c3ccccc3)SC2=S)cc1 | . | . | . | . | . | .
Cc1cc(N(C)/N=C/c2ccccc2O)nc(-c2ccccc2O)n1 | . | . | . | 2.3 | . | . | hIAP act conf=.
CCn1cc(CNCc2cn(-c3ccccc3C)nc2-c2ccc(OC)c(F)c2)cn1 | . | . | . | . | . | .
Cc1nc2c3ccccc3nc(NNC(=O)CCC(=O)N3CCC(C)CC3)n2n1 | / | . | . | 2.3 | . | / | hIAP act conf=.
O=C(CSc1n[nH]c(-c2ccncc2)n1)NCCc1ccccc1 | . | . | . | . | . | .
Cc1cccc(-n2cnc(C(=O)NNC(=S)Nc3ccc(Cl)cc3)c2)n1 | . | . | . | 2 | . | . | hIAP act conf=.
CCc1ccc(OCC(=O)Nc2ncn[nH]2)cc1 | . | . | . | 2.1 | . | . | hIAP act conf=.
Cc1nn(C)c(C(=O)NC(=S)Nc2ccccc2Br)c1Cl | / | . | . | . | . | /
O=C(CCCSc1ccccc1)Nc1nc(-c2ccco2)c(-c2ccco2)s1 | . | / | / | / | / | .
Cc1ccc(S(=O)(=O)NCC(=O)NNC(=O)c2ccccc2Cl)cc1C | / | . | . | 2.21 | . | / | hIAP act conf=.
O=C(O)c1ccccc1C(=O)Nc1cc(-c2ccccc2)[nH]n1 | / | . | . | . | 38.6 | / | hIAP act conf=.
CN(C)c1ccc(N=Cc2ccco2)cc1 | . | . | . | . | . | .
CC1CN(Cc2ccccc2)c2nc3c(c(=O)n(CC(N)=O)c(=O)n3C)n2C1 (stereo not given) | / | . | . | . | 38.8 | / | hIAP act conf=.
Cc1nn(CC(=O)O)c(C)c1NC(=O)c1cccs1 | / | . | . | . | 42 | / | hIAP act conf=.
Cc1cc(/C=N/NC(N)=S)c(O)c(/C=N/NC(N)=S)c1 | / | . | . | 2.79 | . | / | hIAP act conf=.
CCc1ccc(-c2nc(CN3CCC(C(=O)NCCc4ccc(OC)c(OC)c4)CC3)c(C)o2)cc1 | 2.1 | . | . | . | . | .
O=C(O)C1CCN(S(=O)(=O)c2ccc(Cl)s2)CC1 | / | . | . | . | . | /
COc1ccc(NC(=O)Nc2ccc(Br)c(C)c2)cc1 | . | . | 2.1 | . | . | .
CCOC(=O)c1c(-c2ccccc2)csc1NC(=O)COc1ccc2c(C)cc(=O)oc2c1 | . | . | . | . | 43.8 | . | hIAP act conf=.
Cn1cc(C(=O)N2CCc3ccccc32)cn1 | . | . | . | 2.1 | . | . | hIAP act conf=.
COc1ccc2nc(NC(=O)CSc3nnc(-c4ccoc4C)n3C)sc2c1 | . | . | . | . | . | .
O=C(NCc1cccc(F)c1F)C1CCC(=O)N(C2CCCCCC2)C1 (stereo not given) | / | . | . | . | . | /
CSc1nc(-c2ccco2)nn1S(=O)(=O)c1ccccc1 | . | . | . | . | . | .
COc1ccccc1CCNC(=O)C1CCN(c2nnc(C)c3c(C)n(-c4ccc(C)cc4)nc23)CC1 | / | . | . | 2.32 | . | / | hIAP act conf=.
CCCCCCc1c(C)nc(-n2[nH]c(C)c(CCO)c2=O)[nH]c1=O | . | . | . | 2.28 | . | . | hIAP act conf=.
SMILES | bIAP act | mIAP block | mIAP act | hIAP act | hIAP block | bIAP inh | others
O=C(Cn1ccnc1)c1ccc(O)c(O)c1 | / | . | . | . | 40.6 | / | hIAP act conf=.
CCN(CC)C(=O)Cc1cc(C(=O)O)c2ccccc2n1 | . | . | . | 2.03 | . | . | hIAP act conf=.
COc1ccc2c(c1OC)C(=O)OC2CC(=O)c1ccc2c(c1)OCO2 (stereo not given) | . | . | . | . | . | .
CCN(CC)c1cc(C)c2ccccc2n1 | . | . | . | . | . | .
CC(=O)N1c2ccc(S(=O)(=O)N3CCC(C(=O)Nc4cccc(Cl)c4)CC3)cc2CC1C (stereo not given) | / | . | . | 2 | . | / | hIAP act conf=.
C=C(C)c1cccc(C(C)(C)NC(=O)NCCCN2CCCC2=O)c1 | . | . | . | . | . | .
Cc1cc(OCC(=O)Nc2ncn[nH]2)ccc1Cl | / | . | . | 2 | . | / | hIAP act conf=-87
CCOC(=O)C1CCCN(c2cc(C)nc3cc(-c4ccc(F)cc4)nn23)C1 (stereo not given) | . | . | . | . | . | .
O=C(NCCCN1CCCC1=O)c1ccc(CNS(=O)(=O)c2ccc(F)cc2)cc1 | . | . | . | . | . | .
O=C(NN1C(=O)C2C3CCC(O3)C2C1=O)c1ccco1 (stereo not given) | . | . | . | . | . | .
CCCCSCCCNC(=O)Nc1ccc(C)c(C)c1 | . | . | 2.73 | . | . | .
CCCCCCc1nc(C(N)=O)c2[nH]c(=O)n(-c3ccc(OCC)cc3)c2n1 | / | . | . | 2.3 | . | / | hIAP act conf=.
O=C(N/N=C/c1ccco1)c1cc(-c2ccc(Cl)s2)[nH]n1 | . | . | . | 2.01 | . | . | hIAP act conf=.
CCCCCCc1nc(C(N)=O)c2[nH]c(=O)n(-c3ccccc3F)c2n1 | / | . | . | 2.1 | . | / | hIAP act conf=.
CCC(C)c1ccc(C(C)NC(=S)NCc2ccc(F)cc2)cc1 (stereo not given) | / | . | 2.6 | . | . | /
CCOC(=O)c1c(-c2ccc(C)o2)csc1NC(=O)CN1CCCCC1 | . | . | . | . | . | .
COC(=O)C(CSCc1ccccc1)NC(=O)CSc1nc(N)cc(=O)[nH]1 (stereo not given) | . | . | . | . | . | .
N=c1c2c(-c3ccccc3)c(-c3ccccc3)oc2ncn1CCCN1CCOCC1 | . | . | . | . | . | .
Cc1ccc(NC(=S)N2CCN(C(=O)C3CCCO3)CC2)cc1 (stereo not given) | . | . | . | . | . | .
N#CC(C#N)=C1C=C2C=C(N3CCCCC3)CCC2CC1 (stereo not given) | . | / | / | / | / | .
O=C1CCC/C(=N/NC(=O)c2sc3ccccc3c2Cl)C1 | / | . | . | 2.8 | . | /
COc1ccc(/C(O)=C/C(=O)C(=O)NNC(=O)c2ccccc2)cc1 | / | . | . | 2.2 | . | / | hIAP act conf=.
COc1ccc(N=Nc2ccc(O)c3ncccc23)cc1 | / | . | . | . | . | /
O=C(NCCS(=O)(=O)N1CCN(c2cccc(Cl)c2)CC1)c1cc(=O)c2ccccc2o1 | / | . | . | . | 38.6 | / | hIAP act conf=.
Cc1ccc(C2=NN(C3=NN=C(N)Cc4ncnn43)C(O)(C(F)(F)F)C2)cc1 (stereo not given) | . | . | . | . | . | .
CC(C)(C)OC(=O)N1CCC(NC(=O)c2[nH]cnc2C(=O)Nc2ccon2)CC1 | / | . | . | 2.75 | . | / | hIAP act conf=.
O=C(CSc1ncccn1)Nc1ccccc1 | . | . | . | . | . | .
O=C(COc1ccccc1Cl)N1CCN(c2ccc([N+](=O)[O-])c(N3CCCCC3)c2)CC1 | . | . | . | 2.1 | . | . | hIAP act conf=-61
Cc1ccc(CNc2ncc(-c3ccc4c(c3)OCO4)n2C)cc1 | . | . | . | . | . | .
